Test: Toxicity liver stage against HepG2, at 10uM
Format: cell-based
Set-up: test concentration 10 uM, cell line HepG2-A16-CD81EGFP
Details: human, HepG2-A16-CD81EGFP cells; read-out: INHIBITION
Summary of the method: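 Uninfected HepG2-A16-CD81EGFP cells, 3 × 10^3 per well, 1536-well, plated on prespotted compound at 10 μM final, parasite-free screening media added to match infected plates; puromycin 10 μM positive, DMSO 0.5% negative; run in parallel with 48 h PbLuc assay at 37 °C, 5% CO2; viability by CellTiter-Glo luminescence, normalized to controls.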

SMILES | cytotoxicity at 10 µM
CC(=O)N1CCN2C(=O)N(Cc3ccc(F)cc3)C[C@H]2C1 | -4.26%
O=C(c1ccno1)N1CCN2C(=O)N(Cc3ccc(F)cc3)C[C@H]2C1 | -5.96%
Cc1cccn2c(=O)cc(CSCC(=O)Nc3nnc(C(C)C)s3)nc12 | 0.879%
COc1ccc(NC(=O)C2OC(c3cccs3)=NN2C(C)=O)cc1OC (stereo unspecified) | -2.19%
CC(C)c1ccc(C2CC(=O)Nc3c2cnn3C)cc1 (stereo unspecified) | -2.9%
O=C(CCc1nc2cccnc2[nH]1)Nc1ccc2c(c1)NC(=O)CO2 | -1.94%
CN(C)CCCNC(=O)C1CC(=O)N(c2n[nH]c3cccc(F)c23)C1 (stereo unspecified) | -5.92%
CCN1CCCC1CNC(=O)Cc1c(-c2ccc(Cl)cc2)n[nH]c1C (stereo unspecified) | -5.4%
Cc1cc(CN2CCC(CNS(=O)(=O)c3ccccc3F)CC2)c(C)o1 | 5.48%
O=C(N1CCCO1)[C@@]12CCO[C@@H]1CCN(Cc1ccsc1)C2 | 1.73%
Cc1cc(NC(=O)C(C)Oc2ccc3c(c2)OCO3)no1 (stereo unspecified) | -5.08%
COc1ccccc1CN(C)Cc1ccnc(C2CCCO2)n1 (stereo unspecified) | 4.65%
CCN(CC)C1CCN(C(=O)c2cc(-n3cccn3)ccc2Cl)CC1 | 2.87%
OC1(CN2CCC(Cc3ncccn3)CC2)CCCCC1 | 7.69%
CC(C)N1CCCC1c1nc(N(C)C)ncc1I (stereo unspecified) | -0.358%
CCOc1ccc(CN2CCC(c3[nH]ncc3C)C2)cc1CO (stereo unspecified) | -2.38%
Cc1noc(C)c1CC(=O)NCC1(O)CCCN(c2ccccn2)C1 (stereo unspecified) | -2.03%
COCCNCc1cc2cc(C)cc(C)c2[nH]c1=O | -2.13%
CNc1cc(C2CN(CC(=O)N(C)C)CCO2)nc(C)n1 (stereo unspecified) | -14.4%
Cc1cc(N2CCCC2c2cncc(N(C)C)n2)ncn1 (stereo unspecified) | -15.2%
COc1ccccc1CN1CCC(O)(Cn2ccc3ncccc32)CC1 | -0.692%
CC(=O)NC[C@]1(O)CCN(C(=O)c2ccc3c(c2)CCC3)C[C@H]1O | 1.75%
O=C(c1ccco1)N1CCCC(c2cc(C(F)F)n3ncnc3n2)C1 (stereo unspecified) | 4.4%

SMILES | cytotoxicity at 10 µM
O=C(Cc1cccc(F)c1F)NS(=O)(=O)c1cncc(Cl)c1 | 14.5%
COc1ccccc1CC(C)N(C)S(C)(=O)=O (stereo unspecified) | 14%
COCCCNC(=O)CN(C)C(C)c1nc(C)no1 (stereo unspecified) | 8.8%
CN(Cc1ccsc1)C(=O)COC(=O)c1cc(Cl)c[nH]1 | -3.73%
CC(NS(N)(=O)=O)c1ccc(OCc2ccc(F)cc2)cc1 (stereo unspecified) | -2.98%
O=C1NCCCCC1NC(=O)C1(c2cccc(Cl)c2)CC1 (stereo unspecified) | 2.68%
O=C(CNC(=O)c1ccc(Cl)cc1)Nc1nccs1 | -7.55%
CS(=O)(=O)N1CCC(C(=O)N2CCN(Cc3cccc(Cl)c3)CC2)CC1 | 8.99%
CC1CN(C(=O)NCc2ccn(C)c2)CCN1CC(F)(F)F (stereo unspecified) | -4.32%
CCS(=O)(=O)Cc1ccn(-c2cccc(F)c2)n1 | -0.988%
CCc1nc(CN(C)CC(=O)NC(C)C)cs1 | 1.48%
O=C(c1cccnc1)N(Cc1ccncc1)C1CC1 | 8.32%
Cn1nc(CC(C)(C)C)cc1NC(=O)c1ccc2[nH]nnc2c1 | 1.25%
Cc1cc(C)n(CC2CCCN2CC(=O)Nc2nncs2)n1 (stereo unspecified) | 12.1%
Cc1ccc(C(=O)N2CCSCC2)cc1NC(C)C | -3.42%
CCC1CCCCN1Cc1ncc(-c2ccc(OC)cc2)o1 (stereo unspecified) | 8.57%
CCc1nc(CN(C)Cc2ncc(-c3cccs3)o2)cs1 | 9.15%
Cc1noc(C)c1CNCc1ccccc1N(C)C1CCN(C)CC1 | 4.69%
O=C1CC2(CCSC2)C(=O)N1Cc1ncc(-c2ccccc2)o1 (stereo unspecified) | 14.4%
CN(CCN1CCCC1=O)CC(c1cccs1)N1CCOCC1 (stereo unspecified) | 1.52%
OC1(CN2CCC(Cc3ccccc3)CC2)CCC1 | -8.26%
COc1ccccc1C(C)N1CCN(S(=O)(=O)N(C)C)CC1 (stereo unspecified) | -8.8%
c1cnn(C2CN(Cc3noc(C4CC4)n3)C2)c1 | 0.138%

SMILES | cytotoxicity at 10 µM
c1cnc(N2CCN(Cn3nccc3-c3cccnc3)CC2)nc1 | 8.99%
Cc1csc(C2(NCc3ccc(OCC(F)F)cc3)CCCC2)n1 | 2.15%
N#Cc1cc(F)c(NCCc2cccnc2)c(F)c1 | -68.5%
CN(Cc1cccc(F)c1)C(=O)c1ccncc1Cl | 10.5%
Cc1nn(C)c(Cl)c1S(=O)(=O)N(C)c1ccc(Cl)cn1 | 7.92%
Cn1ccnc1-c1cccc(NC(=O)NCCN2CCOCC2)c1 | -7.85%
CCc1nc(C2CCCN2CC(=O)Nc2c(C)nn(C)c2C)no1 (stereo unspecified) | -31.4%
Cc1csc(N2CCN(CCc3ccccn3)CC2C)n1 (stereo unspecified) | -8.81%
CCS(=O)(=O)N1CCC2(CN(Cc3ccc(C)o3)C2)C1 | -109%
O=c1ccc2c(n1CC1CC1)CCC(NS(=O)(=O)C1CC1)C2 (stereo unspecified) | -63.9%
Cc1ccc2c(c1)[C@@H](CC(=O)N1CCOCC1)CCO2 | 8.24%
Nc1ncc(-c2cccc(NC(=O)[C@@H]3CCCCN3)c2)cn1 | 1.86%
COc1cncc(-n2ccnc2-c2ccc(C(=O)O)s2)c1 | 0.571%
COc1cc(C(=O)N(C)C(C)Cc2cc(C)ccn2)ccn1 (stereo unspecified) | -9.57%
CC(C)c1nnsc1CNC(=O)C1CCN(C(=O)C2CC2)CC1 | -0.439%
CCn1ccnc1CN(C)Cc1nc(Cc2ccccc2Cl)no1 | -1.99%
Cn1ncnc1-c1ccnc(NCc2ccncc2)n1 | -3.89%
OCC1(Cc2ccc(Cl)cc2)CCN(Cc2ccccc2O)CC1 | -137%
CCN1CC(C(=O)NCc2cccc(SC)c2)CC1=O (stereo unspecified) | 4.68%
Cc1nc(N(C)Cc2cccc(O)c2)nc2cc(S(C)(=O)=O)ccc12 | -2.54%
CC(C)C1=NOC(c2nc(-c3cccc(Cl)c3)no2)C1 (stereo unspecified) | -7.42%
Cc1ncc2c(c1CNC(=O)C1(C)CC1)CCNC2 | -50.3%
CC(=O)N[C@@H]1CN(C2CCN(c3ccccc3F)CC2)C[C@H]1C(C)C | -14.5%

SMILES | cytotoxicity at 10 µM
CCN1CC2(CCN(C(=O)C(C)Oc3cccc(Cl)c3)CC2)OC1=O (stereo unspecified) | -4.68%
Cc1nnsc1C(=O)N1CCN(CC2CC2)[C@@H]2CS(=O)(=O)C[C@@H]21 | 0.445%
O=C(COCc1ccccc1)N1CCCn2cncc2C1 | 0.375%
COc1cccc2c1OCCCN(c1nc(C)nc3c1CCNCC3)C2 | -10.6%
COc1nc(C)c(C(=O)N2CCc3[nH]nc(Cc4ccccc4)c3C2)s1 | -2.53%
CCN(Cc1noc(C)n1)C(=O)C(c1ccccc1C)N(C)C (stereo unspecified) | 1.89%
O=C(Nc1cnc2n1CCCC2)c1cccc(NC(=O)C2CCCC2)c1 | -5.09%
CCc1nnc(CN2CCc3[nH]c(-c4ccc(OC)cc4)nc3C2)o1 | -132%
CC(C)C1CN(C(=O)c2ccc(Cl)cn2)CCCN1CC1CC1 (stereo unspecified) | 5.15%
CNc1nc2c(c(C(=O)N3CCCC3)n1)CN(Cc1cc(C)no1)CC2 | -103%
O=C(NCCc1[nH]nc2c1CCCC2)C1CCCN(Cc2ccco2)C1 (stereo unspecified) | 2.72%
CCN(Cc1ccc(C(C)=O)cc1)CC1CCOCC1 | -2.69%
CCC(Cn1ccnc1)n1cnc2scc(C)c2c1=O (stereo unspecified) | 10.7%
CCN(Cc1ccncc1)c1cc(C2CCNCC2)nc(C)n1 | 4.34%
CC(C)NCc1cc2n(n1)CCN(C1CCCCC1)C2 | -8.9%
CN(Cc1cc2n(n1)CCNC2)Cc1cc(-c2ccccn2)no1 | 1.91%
O=C(c1cc(Cn2cnc3ccccc32)on1)N1CCOCC1 | -2.46%
c1cnc(N2CCN(CCn3ccnc3-c3c[nH]cn3)CC2)nc1 | 2.14%
Cc1ccc(-c2noc(CCC3CCN(C)CC3)n2)nn1 | -5.79%
CCn1ccnc1CN1C[C@@H](NC(=O)C2CC2)[C@H](c2ccc(C)cc2)C1 | 2.63%
CC(Oc1ccc(F)cc1F)C(=O)N1CCC2(CCCO2)CC1 (stereo unspecified) | 2.24%
CC(C)(C)c1cc(CN2CCOC(CN)C2)n[nH]1 (stereo unspecified) | -12.1%
CN(Cc1ccccc1)C(=O)CCN1C[C@H](C2CC2)[C@@H](N(C)C)C1 | -1.21%

SMILES | cytotoxicity at 10 µM
Cc1ncc(CN2CCN(C(=O)C3CCC3)[C@@H]3CS(=O)(=O)C[C@@H]32)cn1 | -4.19%
COc1cccc2c1OCC(CNC(=O)CNC(N)=O)C2 (stereo unspecified) | -2.93%
O=C(c1ccccn1)N1CCCC(c2nccn2CC2CCC2)C1 (stereo unspecified) | -22.4%
O=C(c1cccc(S(=O)(=O)NCCCc2ccco2)c1)N1CCOCC1 | -23.6%
CN(C)C(=O)c1ccc2c(c1)N(C)C(CC(=O)NCCC(C)(C)C)CO2 (stereo unspecified) | -0.8%
NS(=O)(=O)Cc1cccc(C(=O)N2CCCC(n3cccn3)C2)c1 (stereo unspecified) | 1.25%
O=C(c1cc(C2CC2)[nH]n1)N1CCCC(n2cncn2)C1 (stereo unspecified) | -6%
CCn1ccnc1CN1CCN(CC(O)c2ccccc2)CC1 (stereo unspecified) | -7.41%
O=C(CCCc1nc2ccccc2[nH]1)N1CCCC(n2cccn2)C1 (stereo unspecified) | -0.704%
Cc1cnn(CCNCc2csc(-c3ccc(F)cc3)n2)c1 | -8.54%
Cn1cc(CN2CCC3(CCN(c4cnn(C)c4)C3=O)C2)cn1 (stereo unspecified) | -83.4%
Cc1ccc(N2CC[C@H]3C[C@H](C(=O)NCc4ccco4)O[C@H]3C2)nn1 | -3.03%
Cc1cncc(C(=O)N2CCO[C@H]3[C@H](OCCN(C)C)CC[C@@H]32)c1 | 8.07%
NC(=O)N1C[C@H]2CN(Cc3nccs3)C[C@H]2C1 | 2.6%
Cc1occc1C(=O)N1CCC2(CC1)CN(c1ccccn1)CCO2 | -75.6%
CCS(=O)(=O)N1CCCn2cnc(COc3cccnc3)c2C1 | -0.00278%
Cn1cc(N2CC3(CCN(Cc4nccn4C)C3)CC2=O)cn1 (stereo unspecified) | -72.8%
O=C(c1cnccn1)N1C[C@@H](OCc2cccnc2)[C@H]2OCCC[C@H]21 | -2.78%
O=C(c1cscn1)N1CCC2(CCN(Cc3nccs3)CC2)C1 | -69%

— ChEMBL document CHEMBL4513216, “Probing the Open Global Health Chemical Diversity Library for Multistage-Active Starting Points for Next-Generation Antimalarials” (ACS Infect Dis, 2020)
